Laboratory results as given in ChEMBL document CHEMBL1909502, “Design and synthesis of 2-(1, 3-dioxoisoindolin-2-yl)-N-(4-oxo-2-substitutedthiazolidin-3-yl) acetamide derivatives as potential anticonvulsant agents” (Eur J Med Chem, 2011).
Activity calls are given as the source filed them. The calls are words filed in the database; no cut-off is given here.

Assays:
Mus musculus [1] = experiment: Anticonvulsant activity in Swiss albino CF1 mouse assessed as protection against subcutaneous pentylenetetrazole-induced seizures at 30 to 300 mg/kg, ip after 4 hrs postdose; type: functional, organism-based
Procedure, shortened: (§1)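 Male Swiss albino CF-1 mice, 20–30 g. Compounds were suspended in 0.5% methyl cellulose and given i.p. at 0.01 mL/g, at 30, 100 and 300 mg/kg. MES and sc PTZ seizure tests followed reported procedures at 0.5 h and 4 h post-dose. The value is the minimal dose protecting 50% or more of the animals.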

[2] = Octanol-phosphate buffer partition coefficient, log P of the compound at 5 mg after 24 hrs by UV spectroscopic analysis; type: physicochemical
Procedure, shortened: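 Octanol/phosphate buffer partition at room temperature. 5 mg of drug was added to 10 mL octanol plus 10 mL buffer and shaken mechanically for 24 h. The mixture was left to equilibrate for 6 h, and the phases were separated and membrane-filtered. Drug in the aqueous phase was quantified by UV spectroscopy.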

Mus musculus [3] = experiment: Neurotoxicity in Swiss albino CF1 mouse assessed as decrease in locomotor activity at 30 mg/kg, ip after 4 hrs postdose; type: toxicity, organism-based; design: dose 30 mg/kg, route intraperitoneal; scale not given: the % may be the effect or the level left; settings: in vivo
Procedure, shortened: (§2)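 Compounds in 30% PEG 200 were given i.p. at 30 mg/kg to male Swiss albino CF-1 mice. Locomotor activity was scored digitally in an actophotometer for 10 min, 24 h before dosing and again 0.5 h and 4 h after. The value is the % decrease against the pre-treatment score, as mean ± SEM, with Student's t test at p < 0.05.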

Mus musculus [4] = experiment: Neurotoxicity in Swiss albino CF1 mouse assessed as decrease in locomotor activity at 30 mg/kg, ip after 0.5 hrs postdose; type: toxicity, organism-based; design: dose 30 mg/kg, route intraperitoneal; scale not given: the % may be the effect or the level left; settings: in vivo; procedure, shortened: as §2
Mus musculus [5] = experiment: Neurotoxicity in ip dosed Swiss albino CF1 mouse assessed as minimum dose required to produce minimal motor deficit after 0.5 hrs by rotarod test; type: toxicity, organism-based; settings: in vivo
Procedure, shortened: (§3)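 Mice (male Swiss albino CF-1, groups of 5) were trained on an accelerating rotarod at 10 rpm with a 3.2 cm rod and had to stay on for two consecutive 90 s trials. Trained animals then received 30, 100 or 300 mg/kg i.p. Deficit was inability to stay on the rod for at least 1 min in each of three trials, checked at 0.5 h and 4 h. The value is the minimal dose giving deficit in 50% or more of the animals.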

Mus musculus [6] = experiment: Anticonvulsant activity in ip dosed Swiss albino CF1 mouse assessed as protection against subcutaneous pentylenetetrazole-induced seizures after 0.5 hrs; type: functional; settings: Swiss albino CF1, 0.5 h, read-out: MED; procedure, shortened: as §1
Mus musculus [7] = experiment: Anticonvulsant activity in ip dosed Swiss albino CF1 mouse assessed as protection against maximal electroshock-induced seizures after 4 hrs; type: functional; settings: read-out: MED; procedure, shortened: as §1
Mus musculus [8] = experiment: Anticonvulsant activity in ip dosed Swiss albino CF1 mouse assessed as protection against maximal electroshock-induced seizures after 0.5 hrs; type: functional; settings: read-out: MED; procedure, shortened: as §1
Mus musculus [9] = experiment: Neurotoxicity in Swiss albino CF1 mouse assessed as minimal motor deficit at 30 to 300 mg/kg, ip after 4 hrs by rotarod test; type: toxicity, organism-based; design: dose 30-300 mg/kg, route intraperitoneal; settings: in vivo; procedure, shortened: as §3
Mus musculus [10] = experiment: Neurotoxicity in Swiss albino CF1 mouse assessed as minimal motor deficit at 30 to 300 mg/kg, ip after 0.5 hrs by rotarod test; type: toxicity, organism-based; design: dose 30-300 mg/kg, route intraperitoneal; settings: in vivo; procedure, shortened: as §3
Mus musculus [11] = experiment: Anticonvulsant activity in Swiss albino CF1 mouse assessed as protection against subcutaneous pentylenetetrazole-induced seizures at 30 to 300 mg/kg, ip after 0.5 hrs postdose; type: functional, organism-based; procedure, shortened: as §1
Mus musculus [12] = experiment: Neurotoxicity in ip dosed Swiss albino CF1 mouse assessed as minimum dose required to produce minimal motor deficit after 4 hrs by rotarod test; type: toxicity, organism-based; settings: in vivo; procedure, shortened: as §3
Mus musculus [13] = experiment: Anticonvulsant activity in ip dosed Swiss albino CF1 mouse assessed as protection against subcutaneous pentylenetetrazole-induced seizures after 4 hrs; type: functional; settings: Swiss albino CF1, 4 h, read-out: MED; procedure, shortened: as §1
Mus musculus [14] = experiment: Anticonvulsant activity in Swiss albino CF1 mouse assessed as protection against maximal electroshock-induced seizures at 30 to 300 mg/kg, ip after 0.5 hrs postdose; type: functional, organism-based; procedure, shortened: as §1

O=C(CN1C(=O)c2ccccc2C1=O)NN1C(=O)CSC1c1ccc(Cl)cc1 (stereo not given)
Activity (Mus musculus [1]): inactive | logP at 24 h [2]: 3.21 | Activity (Mus musculus [3]): 16.13% | Activity (Mus musculus [4]): 50.83% | MTC (Mus musculus [5]): 300 mg/kg | minimal effective dose (Mus musculus [6]): 300 mg/kg | minimal effective dose (Mus musculus [7]): 300 mg/kg | minimal effective dose (Mus musculus [8]): 300 mg/kg | Activity (Mus musculus [9]): Non-toxic

CCCC(CCC)C(=O)[O-].[Na+] [VALPROATE SODIUM]
Activity (Mus musculus [10]): Non-toxic | Activity (Mus musculus [1]): inactive | minimal effective dose (Mus musculus [6]): 300 mg/kg | Activity (Mus musculus [9]): Non-toxic

O=C(CN1C(=O)c2ccccc2C1=O)NN1C(=O)CSC1c1c[nH]c2ccccc12 (stereo not given)
Activity (Mus musculus [10]): Non-toxic | Activity (Mus musculus [1]): inactive | logP at 24 h [2]: 1.59 | Activity (Mus musculus [3]): 25.84% | Activity (Mus musculus [4]): 9.95% | minimal effective dose (Mus musculus [6]): 300 mg/kg | minimal effective dose (Mus musculus [7]): 300 mg/kg | minimal effective dose (Mus musculus [8]): 300 mg/kg | Activity (Mus musculus [9]): Non-toxic

O=C(CN1C(=O)c2ccccc2C1=O)NN1C(=O)CSC1c1ccccc1O (stereo not given)
Activity (Mus musculus [1]): inactive | Activity (Mus musculus [11]): inactive | logP at 24 h [2]: 1.46 | Activity (Mus musculus [3]): 36.91% | Activity (Mus musculus [4]): 32.63% | MTC (Mus musculus [12]): 100 mg/kg | MTC (Mus musculus [5]): 100 mg/kg | minimal effective dose (Mus musculus [7]): 100 mg/kg | minimal effective dose (Mus musculus [8]): 100 mg/kg

COc1ccc(C2SCC(=O)N2NC(=O)CN2C(=O)c3ccccc3C2=O)cc1 (stereo not given)
Activity (Mus musculus [1]): inactive | Activity (Mus musculus [11]): inactive | logP at 24 h [2]: 1.97 | Activity (Mus musculus [3]): 14.93% | Activity (Mus musculus [4]): 3.25% | MTC (Mus musculus [12]): 300 mg/kg | MTC (Mus musculus [5]): 300 mg/kg | minimal effective dose (Mus musculus [7]): 100 mg/kg | minimal effective dose (Mus musculus [8]): 100 mg/kg

COc1ccc(C2SCC(=O)N2NC(=O)CN2C(=O)c3ccccc3C2=O)cc1OC (stereo not given)
Activity (Mus musculus [10]): Non-toxic | logP at 24 h [2]: 2.78 | Activity (Mus musculus [3]): 27.95% | Activity (Mus musculus [4]): 20.25% | minimal effective dose (Mus musculus [13]): 300 mg/kg | minimal effective dose (Mus musculus [6]): 100 mg/kg | minimal effective dose (Mus musculus [7]): 300 mg/kg | minimal effective dose (Mus musculus [8]): 300 mg/kg | Activity (Mus musculus [9]): Non-toxic

O=C(CN1C(=O)c2ccccc2C1=O)NN1C(=O)CSC1c1c(F)cccc1Cl (stereo not given)
Activity (Mus musculus [10]): Non-toxic | logP at 24 h [2]: 3.79 | Activity (Mus musculus [3]): 30.18% | Activity (Mus musculus [4]): 12.01% | minimal effective dose (Mus musculus [13]): 300 mg/kg | minimal effective dose (Mus musculus [6]): 300 mg/kg | minimal effective dose (Mus musculus [7]): 100 mg/kg | minimal effective dose (Mus musculus [8]): 100 mg/kg | Activity (Mus musculus [9]): Non-toxic

Cc1ccc(C2SCC(=O)N2NC(=O)CN2C(=O)c3ccccc3C2=O)cc1 (stereo not given)
Activity (Mus musculus [10]): Non-toxic | logP at 24 h [2]: 2.97 | Activity (Mus musculus [3]): 68.16% | Activity (Mus musculus [4]): 25.94% | minimal effective dose (Mus musculus [13]): 300 mg/kg | minimal effective dose (Mus musculus [6]): 100 mg/kg | minimal effective dose (Mus musculus [7]): 30 mg/kg | minimal effective dose (Mus musculus [8]): 30 mg/kg | Activity (Mus musculus [9]): Non-toxic

O=C(CN1C(=O)c2ccccc2C1=O)NN1C(=O)CSC1c1cccs1 (stereo not given)
Activity (Mus musculus [10]): Non-toxic | Activity (Mus musculus [1]): inactive | Activity (Mus musculus [11]): inactive | logP at 24 h [2]: 2.15 | Activity (Mus musculus [14]): inactive | Activity (Mus musculus [3]): 71.73% | Activity (Mus musculus [4]): 63.04% | MTC (Mus musculus [12]): 100 mg/kg | minimal effective dose (Mus musculus [7]): 100 mg/kg

O=C(CN1C(=O)c2ccccc2C1=O)NN1C(=O)CSC1c1cccnc1 (stereo not given)
Activity (Mus musculus [10]): Non-toxic | Activity (Mus musculus [1]): inactive | Activity (Mus musculus [11]): inactive | logP at 24 h [2]: 1.25 | Activity (Mus musculus [3]): 24.01% | Activity (Mus musculus [4]): 18.03% | minimal effective dose (Mus musculus [7]): 300 mg/kg | minimal effective dose (Mus musculus [8]): 100 mg/kg | Activity (Mus musculus [9]): Non-toxic

O=C(CN1C(=O)c2ccccc2C1=O)NN1C(=O)CSC1c1ccc(O)cc1 (stereo not given)
Activity (Mus musculus [1]): inactive | Activity (Mus musculus [11]): inactive | logP at 24 h [2]: 2.4 | Activity (Mus musculus [3]): 43.34% | Activity (Mus musculus [4]): 68.37% | MTC (Mus musculus [12]): 300 mg/kg | MTC (Mus musculus [5]): 300 mg/kg | minimal effective dose (Mus musculus [7]): 100 mg/kg | minimal effective dose (Mus musculus [8]): 30 mg/kg

O=C(CN1C(=O)c2ccccc2C1=O)NN1C(=O)CSC1c1ccccc1 (stereo not given)
logP at 24 h [2]: 2.23 | Activity (Mus musculus [3]): 64.26% | Activity (Mus musculus [4]): 50% | MTC (Mus musculus [12]): 30 mg/kg | MTC (Mus musculus [5]): 30 mg/kg | minimal effective dose (Mus musculus [13]): 300 mg/kg | minimal effective dose (Mus musculus [6]): 100 mg/kg | minimal effective dose (Mus musculus [7]): 100 mg/kg | minimal effective dose (Mus musculus [8]): 100 mg/kg

O=C(CN1C(=O)c2ccccc2C1=O)NN1C(=O)CSC1/C=C/c1ccccc1 (stereo not given)
Activity (Mus musculus [10]): Non-toxic | Activity (Mus musculus [1]): inactive | logP at 24 h [2]: 3.65 | Activity (Mus musculus [3]): 66.5% | Activity (Mus musculus [4]): 5.66% | minimal effective dose (Mus musculus [6]): 300 mg/kg | minimal effective dose (Mus musculus [7]): 300 mg/kg | minimal effective dose (Mus musculus [8]): 300 mg/kg | Activity (Mus musculus [9]): Non-toxic

COc1cc(C2SCC(=O)N2NC(=O)CN2C(=O)c3ccccc3C2=O)ccc1O (stereo not given)
Activity (Mus musculus [10]): Non-toxic | logP at 24 h [2]: 1.31 | Activity (Mus musculus [3]): 7.31% | Activity (Mus musculus [4]): 38.13% | minimal effective dose (Mus musculus [13]): 300 mg/kg | minimal effective dose (Mus musculus [6]): 300 mg/kg | minimal effective dose (Mus musculus [7]): 100 mg/kg | minimal effective dose (Mus musculus [8]): 30 mg/kg | Activity (Mus musculus [9]): Non-toxic

CN(C)c1ccc(C2SCC(=O)N2NC(=O)CN2C(=O)c3ccccc3C2=O)cc1 (stereo not given)
Activity (Mus musculus [10]): Non-toxic | logP at 24 h [2]: 2.84 | Activity (Mus musculus [3]): 44.08% | Activity (Mus musculus [4]): 9.78% | minimal effective dose (Mus musculus [13]): 300 mg/kg | minimal effective dose (Mus musculus [6]): 300 mg/kg | minimal effective dose (Mus musculus [7]): 300 mg/kg | minimal effective dose (Mus musculus [8]): 300 mg/kg | Activity (Mus musculus [9]): Non-toxic

O=C1NC(=O)C(c2ccccc2)(c2ccccc2)N1 [PHENYTOIN]
Activity (Mus musculus [3]): 18.57% | Activity (Mus musculus [4]): 33.9% | MTC (Mus musculus [12]): 100 mg/kg | MTC (Mus musculus [5]): 100 mg/kg | minimal effective dose (Mus musculus [7]): 30 mg/kg | minimal effective dose (Mus musculus [8]): 30 mg/kg

O=C(CN1C(=O)c2ccccc2C1=O)NN1C(=O)CSC1c1ccc(Cl)cc1Cl (stereo not given)
logP at 24 h [2]: 2.54 | Activity (Mus musculus [14]): inactive | Activity (Mus musculus [3]): 25.55% | Activity (Mus musculus [4]): 63.73% | MTC (Mus musculus [5]): 300 mg/kg | minimal effective dose (Mus musculus [13]): 100 mg/kg | minimal effective dose (Mus musculus [6]): 100 mg/kg | minimal effective dose (Mus musculus [7]): 30 mg/kg | Activity (Mus musculus [9]): Non-toxic
